Measured values as given in ChEMBL document CHEMBL1144257, “5-Chloroindoloyl glycine amide inhibitors of glycogen phosphorylase: synthesis, in vitro, in vivo, and X-ray crystallographic characterization” (Bioorg Med Chem Lett, 2005).

Key:
[1] = molecular target: T1, Glycogen phosphorylase, liver form (Homo sapiens, UniProt P06737); assay: Inhibitory concentration against glycogen phosphorylase
T1 sequence (P06737 whole entry): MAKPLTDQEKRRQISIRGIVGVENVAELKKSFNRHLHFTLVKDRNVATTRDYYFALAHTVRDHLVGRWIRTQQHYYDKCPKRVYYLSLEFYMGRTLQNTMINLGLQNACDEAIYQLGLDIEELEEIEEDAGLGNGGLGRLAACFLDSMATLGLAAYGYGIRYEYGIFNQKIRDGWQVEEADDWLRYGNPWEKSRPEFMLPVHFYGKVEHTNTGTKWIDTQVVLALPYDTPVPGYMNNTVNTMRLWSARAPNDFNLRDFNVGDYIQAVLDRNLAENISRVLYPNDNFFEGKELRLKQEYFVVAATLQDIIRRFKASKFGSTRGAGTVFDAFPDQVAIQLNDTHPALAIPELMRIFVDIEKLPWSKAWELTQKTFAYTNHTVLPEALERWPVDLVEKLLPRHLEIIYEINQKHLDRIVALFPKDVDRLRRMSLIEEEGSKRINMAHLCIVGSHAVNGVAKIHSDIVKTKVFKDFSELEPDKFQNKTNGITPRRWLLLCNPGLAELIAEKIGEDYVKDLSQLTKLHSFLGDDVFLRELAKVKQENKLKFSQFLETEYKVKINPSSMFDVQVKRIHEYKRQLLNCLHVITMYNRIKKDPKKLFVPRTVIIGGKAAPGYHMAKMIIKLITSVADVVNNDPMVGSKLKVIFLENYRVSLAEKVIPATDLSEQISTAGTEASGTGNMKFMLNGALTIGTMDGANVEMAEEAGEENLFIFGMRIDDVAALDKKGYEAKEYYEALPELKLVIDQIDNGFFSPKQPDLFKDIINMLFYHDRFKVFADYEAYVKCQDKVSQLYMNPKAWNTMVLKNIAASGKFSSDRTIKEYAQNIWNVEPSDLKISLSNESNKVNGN

[2] = test system: SK-HEP1; assay: Inhibitory concentration against human SK-Hep-1 cells (hepatoma cell line); assay type: functional, cell-based
Procedure, shortened: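 SK-HEP-1 cells carrying pre-labeled ¹⁴C-glycogen, with phosphorylase activated by forskolin. Glycogenolysis is the ¹⁴C-glycogen (dpm) difference between basal and forskolin-treated cells. Inhibition is expressed as percent of forskolin-induced glycogenolysis in DMSO controls. IC50 from a 6-point curve (0.1–30μM), triplicate points, mean of ≥2 independent experiments where repeated.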

Compound | IC50 [1] [nM] | IC50 [2] [nM]
CN(C(=O)CNC(=O)c1cc2cc(Cl)ccc2[nH]1)C1CCOCC1 | 510 | 3400
CC(C)OCCCN(C(=O)CNC(=O)c1cc2cc(Cl)ccc2[nH]1)C1CCCC1 | 670 | 
O=C(NCC(=O)N(CCO)Cc1ccco1)c1cc2cc(Cl)ccc2[nH]1 | 260 | 1500
CN(CC1CC1)C(=O)CNC(=O)c1cc2cc(Cl)ccc2[nH]1 | 470 | 1200
CCN(C(=O)CNC(=O)c1cc2cc(Cl)ccc2[nH]1)C1CCCC1 | 210 | 410
O=C(NCC(=O)N(CCO)C1CCCCCCCCC1)c1cc2cc(Cl)ccc2[nH]1 | 210 | > 30000
CN(C(=O)CNC(=O)c1cc2cc(Cl)ccc2[nH]1)C1CCS(=O)(=O)C1 (stereo not given) | 410 | 2000
COCC(O)CN(C(=O)CNC(=O)c1cc2cc(Cl)ccc2[nH]1)C1CCCC1 (stereo not given) | 100 | 870
CC(C)OCCN(C(=O)CNC(=O)c1cc2cc(Cl)ccc2[nH]1)C1CCCC1 | 1100 | 
CN(CCO)C(=O)CNC(=O)c1cc2cc(Cl)ccc2[nH]1 | 570 | 4000
CC(O)CN(C(=O)CNC(=O)c1cc2cc(Cl)ccc2[nH]1)C1CCCC1 (stereo not given) | 16 | 1300
COCCCN(C(=O)CNC(=O)c1cc2cc(Cl)ccc2[nH]1)C1CCCC1 | 370 | 
CN(C(=O)CNC(=O)c1cc2cc(Cl)ccc2[nH]1)C1CCC(O)CC1 (stereo not given) | 2100 | 
O=C(NCC(=O)N(CCO)C1CCSC1)c1cc2cc(Cl)ccc2[nH]1 (stereo not given) | 340 | 5000
O=C(NCC(=O)N(CCO)Cc1ccccc1)c1cc2cc(Cl)ccc2[nH]1 | 320 | 2500
CN(C(=O)CNC(=O)c1cc2cc(Cl)ccc2[nH]1)c1cccnc1 | 330 | 1700
O=C(NCC(=O)N(CCN1CCOCC1)C1CCCC1)c1cc2cc(Cl)ccc2[nH]1 | 1500 | 
O=C(NCC(=O)N(CCO)Cc1cccnc1)c1cc2cc(Cl)ccc2[nH]1 | 1100 | 
O=C(NCC(=O)N(CCO)C1CCOC1)c1cc2cc(Cl)ccc2[nH]1 (stereo not given) | 55 | 1800
NC(CO)CN(C(=O)CNC(=O)c1cc2cc(Cl)ccc2[nH]1)C1CCCC1 (stereo not given) | 510 | 8300
CN(CC(F)(F)F)C(=O)CNC(=O)c1cc2cc(Cl)ccc2[nH]1 | 1900 | 
NC(=O)CN(C(=O)CNC(=O)c1cc2cc(Cl)ccc2[nH]1)C1CCCC1 | 4600 | 

Compound | IC50 [1] [nM] | IC50 [2] [nM]
CC(C)CN(C)C(=O)CNC(=O)c1cc2cc(Cl)ccc2[nH]1 | 230 | 620
O=C(NCC(=O)N(C(CO)CO)C1CCCC1)c1cc2cc(Cl)ccc2[nH]1 | 350 | 9400
CCCN(C(=O)CNC(=O)c1cc2cc(Cl)ccc2[nH]1)C1CCCC1 | 340 | 
O=C(NCC(=O)N(C1CCCC1)C1CCCC1)c1cc2cc(Cl)ccc2[nH]1 | 660 | 
CN(C)C(=O)CN(C(=O)CNC(=O)c1cc2cc(Cl)ccc2[nH]1)C1CCCC1 | 410 | 13000
CN(Cc1ccccc1)C(=O)CNC(=O)c1cc2cc(Cl)ccc2[nH]1 | 550 | > 10000
CC(C)(C)N(CCO)C(=O)CNC(=O)c1cc2cc(Cl)ccc2[nH]1 | 290 | 6700
CN(C(=O)CNC(=O)c1cc2cc(Cl)ccc2[nH]1)C1CCC1 | 170 | 1000
CN(Cc1cccnc1)C(=O)CNC(=O)c1cc2cc(Cl)ccc2[nH]1 | 1900 | 
O=C(NCC(=O)N(CCO)C1CCCCCCCCCCC1)c1cc2cc(Cl)ccc2[nH]1 | 950 | > 30000
CN(CCc1ccccc1)C(=O)CNC(=O)c1cc2cc(Cl)ccc2[nH]1 | > 10000 | 
CN(C(=O)CNC(=O)c1cc2cc(Cl)ccc2[nH]1)C1CCN(C=O)C1 (stereo not given) | 250 | 19000
CN(Cc1ccncc1)C(=O)CNC(=O)c1cc2cc(Cl)ccc2[nH]1 | 1600 | 
CN(C(=O)CNC(=O)c1cc2cc(Cl)ccc2[nH]1)c1ccccc1 | 210 | 7100
O=C(O)CN(C(=O)CNC(=O)c1cc2cc(Cl)ccc2[nH]1)C1CCCC1 | 260 | > 10000
CN(C(=O)CNC(=O)c1cc2cc(Cl)ccc2[nH]1)C1CCCCCC1 | 320 | > 10000
CN(C(=O)CNC(=O)c1cc2cc(Cl)ccc2[nH]1)C1CC1 | 670 | 
O=C(NCC(=O)N(CCO)C1CCCCCC1)c1cc2cc(Cl)ccc2[nH]1 | 30 | 2300
O=C(NCC(=O)N(CCCCO)C1CCCC1)c1cc2cc(Cl)ccc2[nH]1 | 3900 | 
CN(C)CCN(C(=O)CNC(=O)c1cc2cc(Cl)ccc2[nH]1)C1CCCC1 | 9700 | 
O=C(NCC(=O)N(CCO)C1CCCCCCC1)c1cc2cc(Cl)ccc2[nH]1 | 32 | 12000
O=C(NCC(=O)N(CCO)Cc1ncc[nH]1)c1cc2cc(Cl)ccc2[nH]1 | 430 | 14000

Compound | IC50 [1] [nM] | IC50 [2] [nM]
CCCCN(C(=O)CNC(=O)c1cc2cc(Cl)ccc2[nH]1)C1CCCC1 | 82 | 9400
CN(C)CCCN(C(=O)CNC(=O)c1cc2cc(Cl)ccc2[nH]1)C1CCCC1 | 5000 | 
COCC(N)CN(C(=O)CNC(=O)c1cc2cc(Cl)ccc2[nH]1)C1CCCC1 (stereo not given) | 1200 | 
CN(C(=O)CNC(=O)c1cc2cc(Cl)ccc2[nH]1)c1ccccn1 | 340 | 9900
CC(C)OCC(O)CN(C(=O)CNC(=O)c1cc2cc(Cl)ccc2[nH]1)C1CCCC1 (stereo not given) | 930 | 
O=C(NCC(=O)N(CCO)C1CCS(=O)(=O)C1)c1cc2cc(Cl)ccc2[nH]1 (stereo not given) | 1300 | 
CN(Cc1ccccn1)C(=O)CNC(=O)c1cc2cc(Cl)ccc2[nH]1 | 1500 | 
CN(C(=O)CNC(=O)c1cc2cc(Cl)ccc2[nH]1)C(C)(C)C | 670 | 
O=C(NCC(=O)N(CCO)C1CC1)c1cc2cc(Cl)ccc2[nH]1 | 200 | 4600
N#CCCN(C(=O)CNC(=O)c1cc2cc(Cl)ccc2[nH]1)C1CCCC1 | 140 | 750
NCCCN(C(=O)CNC(=O)c1cc2cc(Cl)ccc2[nH]1)C1CCCC1 | 3000 | 
O=C(NCC(=O)N(CCO)C1CCS(=O)(=O)CC1)c1cc2cc(Cl)ccc2[nH]1 | 12 | > 30000
O=C(NCC(=O)N(CCO)C1CCc2ccccc21)c1cc2cc(Cl)ccc2[nH]1 (stereo not given) | 49 | 1800
NCCN(C(=O)CNC(=O)c1cc2cc(Cl)ccc2[nH]1)C1CCCC1 | 1600 | 
CCOC(=O)CN(C(=O)CNC(=O)c1cc2cc(Cl)ccc2[nH]1)C1CCCC1 | 530 | 5200
CN1CCC(N(C)C(=O)CNC(=O)c2cc3cc(Cl)ccc3[nH]2)C1 (stereo not given) | 9600 | 
O=C(NCC(=O)N(CCOCc1ccccc1)C1CCCC1)c1cc2cc(Cl)ccc2[nH]1 | 1600 | 
CN(C(=O)CNC(=O)c1cc2cc(Cl)ccc2[nH]1)C1CCN(C=O)CC1 | 8400 | 
O=C(NCC(=O)N(CCO)CC1CCCO1)c1cc2cc(Cl)ccc2[nH]1 (stereo not given) | 550 | 5700
CC(CCO)N(C(=O)CNC(=O)c1cc2cc(Cl)ccc2[nH]1)C1CCCC1 (stereo not given) | 210 | 1400
C=CCN(C(=O)CNC(=O)c1cc2cc(Cl)ccc2[nH]1)C1CCCC1 | 96 | 900
CCCCN(C)C(=O)CNC(=O)c1cc2cc(Cl)ccc2[nH]1 | 150 | 1400
